Experimental data as given in ChEMBL document CHEMBL3351851, “Discovery and optimization of novel small-molecule HIV-1 entry inhibitors using field-based virtual screening and bioisosteric replacement” (Bioorg Med Chem Lett, 2014).
pIC50: −log10 of the molar value.

How the values were obtained:
[1] = tested on: Human immunodeficiency virus 1; experiment: Antiviral activity against Human immunodeficiency virus type 1 (isolate YU2) pseudotyped virus expressed in human U87 cells after 48 hrs by cell-based luciferase reporter gene assay; assay type: functional, U-87MG ATCC; conditions: Human immunodeficiency virus 1, isolate YU2, U-87 MG
In short: (§1)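 Envelope-pseudotyped, single-round luciferase-reporter virus was made in 293T cells co-transfected with pNL4-3-LucR+E- and the matching Env vector. U87-CD4/CCR5 or U87-CD4/CXCR4 cells were seeded at 1.2x10⁴ per well and infected next day with 20 ng p24 per well plus compound (6–9 dilutions, 1:10 or 1:5, triplicate) or DMSO. Luciferase was read at 48 h; % infection is relative to DMSO wells.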

[2] = tested on: Human immunodeficiency virus 1; experiment: Antiviral activity against HIV1 pseudotyped virus expressed in human U87 cells co-expressing AMLV envelope after 48 hrs by cell-based luciferase reporter gene assay; assay type: functional, organism-based; conditions: u-87mg atcc
In short: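 Single-round infection of U87-CD4/CCR5 or U87-CD4/CXCR4 cells (seeded at 1.2x10⁴/well, infected next day) with 20 ng p24 per well of luciferase-reporter pseudovirus made in 293T cells using pNL4-3-LucR⁺E⁻. Compounds were applied in six to nine serial dilutions (1:10 or 1:5) alongside DMSO, in triplicate. Luciferase was read at 48 h, and percent infection was taken relative to DMSO wells.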

[3] = tested on: Human immunodeficiency virus 2; experiment: Antiviral activity against HIV2 isolate CDC310319 infected in human PBMC; assay type: functional, organism-based; conditions: Human immunodeficiency virus 2, isolate CDC310319
[4] = tested on: Human immunodeficiency virus 1; experiment: Antiviral activity against Human immunodeficiency virus type 1 (JRCSF ISOLATE) pseudotyped virus expressed in human U87 cells after 48 hrs by luciferase reporter gene assay; assay type: functional, cell-based, U-87MG ATCC; conditions: Human immunodeficiency virus 1, JRCSF ISOLATE, U-87 MG; in short: as §1
[5] = tested on: Human immunodeficiency virus 1; experiment: Antiviral activity against HIV1 isolate Hxbc2 pseudotyped virus expressed in human U87 cells after 48 hrs by luciferase reporter gene assay; assay type: functional, organism-based, U-87MG ATCC; conditions: Human immunodeficiency virus 1, isolate Hxbc2, U-87 MG; in short: as §1
[6] = tested on: Human immunodeficiency virus 1; experiment: Antiviral activity against HIV1 subtype A isolate 92UG037 infected in human PBMC; assay type: functional, organism-based; conditions: Human immunodeficiency virus 1, isolate 92UG037
[7] = tested on: Human immunodeficiency virus 1; experiment: Antiviral activity against HIV1 subtype B isolate 91US004 infected in human PBMC; assay type: functional, organism-based; conditions: Human immunodeficiency virus 1, isolate 91US004
[8] = tested on: Human immunodeficiency virus 1; experiment: Antiviral activity against HIV1 subtype B isolate 94US_33931N infected in human PBMC; assay type: functional, organism-based; conditions: Human immunodeficiency virus 1, isolate 94US_33931N
[9] = tested on: Human immunodeficiency virus 1; experiment: Antiviral activity against HIV1 subtype C isolate 98US_MSC5016 infected in human PBMC; assay type: functional, organism-based; conditions: Human immunodeficiency virus 1, isolate 98US_MSC5016
[10] = tested on: Human immunodeficiency virus 1; experiment: Antiviral activity against HIV1 subtype D isolate 99UG_A07412M1 infected in human PBMC; assay type: functional, organism-based; conditions: Human immunodeficiency virus 1, isolate 99UG_A07412M1
[11] = Antiviral index, ratio of TC50 for human PBMC to IC50 for HIV1 subtype A isolate 92UG037
[12] = Antiviral index, ratio of TC50 for human PBMC to IC50 for HIV1 subtype B isolate 91US004
[13] = Antiviral index, ratio of TC50 for human PBMC to IC50 for HIV1 subtype B isolate 94US_33931N
[14] = Antiviral index, ratio of TC50 for human PBMC to IC50 for HIV1 subtype C isolate 98US_MSC5016
[15] = Antiviral index, ratio of TC50 for human PBMC to IC50 for HIV1 subtype D isolate 99UG_A07412M1

Q: With O=C(COc1cccc2ccccc12)N1CCN(C(=O)c2ccccc2)CC1 as the compound, how does the pIC50 [1] read?
A: 4.27

Q: What about the IC50 [2] of the same compound?
A: Not Active

Q: With COc1cnc(-n2cnc(C)n2)c2[nH]cc(C(=O)C(=O)N3CC4CN(C(=O)C5=CCCCC5)CC4C3)c12 (stereo not given) as the compound, how does the IC50 [2] read?
A: Not Active

Q: And the pIC50 [3]?
A: < 4.00

Q: And the pIC50 [4]?
A: 8.70

Q: What about the pIC50 [5] of the same compound?
A: 9.22

Q: And the pIC50 [6]?
A: 4.60

Q: And the pIC50 [7]?
A: 6.71

Q: And the pIC50 [8]?
A: 9.22

Q: What about the pIC50 [9] of the same compound?
A: 5.41

Q: And the pIC50 [10]?
A: 6.31

Q: And the Ratio [11]?
A: >3.97

Q: What about the Ratio [12] of the same compound?
A: >513

Q: What about the Ratio [13] of the same compound?
A: >166666

Q: And the Ratio [14]?
A: >25.6

Q: And the Ratio [15]?
A: >204

Q: Which results are given for O=C(Cc1cccc2ccccc12)N1CCN(C(=O)c2ccco2)CC1?
A: pIC50 [1]: 4.10; IC50 [2]: Not Active

Q: What does the source list for Cc1cc(C)nc(SCC(=O)N2CCN(C(=O)c3ccccc3)CC2)n1?
A: pIC50 [1]: 3.82; IC50 [2]: Not Active

Q: With O=C(CSc1ncnc2sccc12)N1CCN(C(=O)c2cccs2)CC1 as the compound, how does the pIC50 [1] read?
A: 4.47

Q: What about the IC50 [2] of the same compound?
A: Not Active

Q: With COc1ncc(OC)c2c(C(=O)C(=O)N3CC4CN(C(=O)c5ccccc5)CC4C3)c[nH]c12 (stereo not given) as the compound, how does the IC50 [2] read?
A: Not Active

Q: And the pIC50 [4]?
A: 7.05

Q: What about the pIC50 [5] of the same compound?
A: 6.72

Q: With O=C(c1ccccc1)N1CC2CN(C(=O)c3ccc4c5c(cccc35)CC4)CC2C1 (stereo not given) as the compound, how does the IC50 [2] read?
A: Not Active

Q: And the pIC50 [4]?
A: 4.00

Q: For COc1cnc(-n2cnc(C)n2)c2[nH]cc(C(=O)C(=O)N3CC4CN(C(=O)c5ccccc5)CC4C3)c12 (stereo not given), which IC50 [2] is on record?
A: Not Active

Q: And the pIC50 [4]?
A: 9.10

Q: And the pIC50 [5]?
A: 9.00

Q: What does the source list for O=C(c1ccccc1)N1CCN(C(=O)c2ccc3c4c(cccc24)CC3)CC1?
A: pIC50 [1]: 4.88; IC50 [2]: Not Active

Q: For COc1cnc(Cl)c2[nH]cc(C(=O)C(=O)N3CC4CN(C(=O)c5ccccc5)CC4C3)c12 (stereo not given), which IC50 [2] is on record?
A: Not Active

Q: What about the pIC50 [4] of the same compound?
A: 6.01

Q: And the pIC50 [5]?
A: 4.77
